Key:
[1] = target: T1, Heat shock protein HSP90 (Homo sapiens, UniProt P07900+P08238); test: Inhibition of HSP90 ATPase activity (unknown origin); type: protein assay
[2] = test system: HCT-116; test: Cytotoxicity against human HCT116 cells assessed as cell growth inhibition; type: functional, cell-based
[3] = target: T1, Heat shock protein HSP90; test: Inhibition of HSP90 (unknown origin) assessed as HER2 degradation by cell-based assay
[4] = test system: A2780; test: Cytotoxicity against human A2780 cells assessed as cell growth inhibition; type: functional, cell-based
[5] = test system: A2780; test: Antitumor activity against human A2780 cells xenografted in BALB/c nu/nu mouse assessed as tumor growth inhibition at 50 mg/kg, iv administered 3 times a week for 2 weeks starting from 5 to 6 days post tumor inoculation relative to control; type: functional; conditions: read-out: TGI
Method in brief: (§1)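 Human A2780 ovarian adenocarcinoma cells were cultured and implanted into BALB/c-nu/nude mice, n = 6 per group. Tumor size and volume were measured 5 or 6 days later. Compounds were suspended in 1% carboxymethyl cellulose and given intravenously. Deaths and body weight were monitored. Tumor growth inhibition = [1 − (mean treated tumor volume)/(mean control tumor volume)] × 100%.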

[6] = Toxicity in BALB/c nu/nu mouse xenografted with human A2780 cells assessed as mouse death at 50 mg/kg, iv administered 3 times a week for 2 weeks starting from 5 to 6 days post tumor inoculation; type: organism-based; conditions: in vivo; method in brief: as §1
[7] = Toxicity in BALB/c nu/nu mouse xenografted with human A2780 cells assessed as effect on body weight at 50 mg/kg, iv administered 3 times a week for 2 weeks starting from 5 to 6 days post tumor inoculation; type: organism-based; conditions: in vivo; method in brief: as §1

Compound: CCNC(=O)c1noc(-c2cc(C(C)C)c(O)cc2O)c1-c1cc(COCC(=O)OC)no1
- IC50 [1]: 443 nM
- IC50 [2]: 262 nM

Compound: CCNC(=O)c1noc(-c2cc(C(C)C)c(O)cc2O)c1-c1cc(CN)no1
- IC50 [3]: 171 nM
- IC50 [1]: 674 nM
- IC50 [2]: 84 nM

Compound: CCNC(=O)c1noc(-c2cc(C(C)C)c(O)cc2O)c1-c1cc(CN2CCOCC2)no1
- IC50 [3]: 50 nM
- IC50 [1]: 595 nM
- IC50 [2]: 28 nM

Compound: CCNC(=O)c1noc(-c2cc(C(C)C)c(O)cc2O)c1-c1cnn(CC)c1
- IC50 [3]: 13 nM
- IC50 [1]: 532 nM
- IC50 [4]: 30 nM
- IC50 [2]: 26 nM

Compound: CCNC(=O)c1noc(-c2cc(C(C)C)c(O)cc2O)c1-c1cnn(C(C)C)c1
- IC50 [3]: 19 nM
- IC50 [1]: 542 nM
- IC50 [4]: 21 nM
- IC50 [2]: 21 nM

Compound: CCCNCc1cc(-c2c(C(=O)NCC)noc2-c2cc(C(C)C)c(O)cc2O)on1
- IC50 [3]: 24 nM
- IC50 [1]: 465 nM
- IC50 [2]: 117 nM

Compound: CCNC(=O)c1noc(-c2cc(C(C)C)c(O)cc2O)c1-c1cc(CN2CCN(C)CC2)no1
- IC50 [1]: 572 nM
- IC50 [2]: 340 nM

Compound: CCNC(=O)c1noc(-c2cc(C(C)C)c(O)cc2O)c1-c1cc(C(N)=O)no1
- IC50 [3]: 52 nM
- IC50 [1]: 657 nM
- IC50 [4]: 15 nM
- IC50 [2]: 79 nM

Compound: CCNC(=O)c1noc(-c2cc(C(C)C)c(O)cc2O)c1-c1cc(CN2CCCCC2)no1
- IC50 [3]: 62 nM
- IC50 [1]: 752 nM
- IC50 [4]: 62 nM
- IC50 [2]: 93 nM

Compound: CCNC(=O)c1noc(-c2cc(C(C)C)c(O)cc2O)c1-c1cc(CN(C)C)no1
- IC50 [3]: 33 nM
- IC50 [1]: 490 nM
- IC50 [4]: 31 nM
- IC50 [2]: 92 nM

Compound: CCNC(=O)c1noc(-c2cc(C(C)C)c(O)cc2O)c1-c1cc(COS(C)(=O)=O)no1
- IC50 [1]: 476 nM
- IC50 [2]: 400 nM

Compound: CCNC(=O)c1noc(-c2cc(C(C)C)c(O)cc2O)c1-c1cc(CNCCO)no1
- IC50 [1]: 975 nM
- IC50 [2]: 111 nM

Compound: CCNC(=O)c1noc(-c2cc(C(C)C)c(O)cc2O)c1-c1cc(CNC(C)=O)no1
- IC50 [3]: 71 nM
- IC50 [1]: 500 nM
- IC50 [2]: 167 nM

Compound: CCNC(=O)c1noc(-c2cc(C(C)C)c(O)cc2O)c1-c1cc(CN2CCCC2)no1
- IC50 [3]: 38 nM
- IC50 [1]: 686 nM
- IC50 [4]: 55 nM
- IC50 [2]: 51 nM

Compound: CCNC(=O)c1noc(-c2cc(C(C)C)c(O)cc2O)c1-c1cc(CC#N)no1
- IC50 [1]: 470 nM
- IC50 [2]: 79 nM

Compound: CCNC(=O)c1noc(-c2cc(C(C)C)c(O)cc2O)c1-c1cc(CF)no1
- IC50 [3]: 27 nM
- IC50 [1]: 410 nM
- IC50 [4]: 28 nM
- IC50 [2]: 63 nM

Compound: CCCN(CCC)Cc1cc(-c2c(C(=O)NCC)noc2-c2cc(C(C)C)c(O)cc2O)on1
- IC50 [3]: 117 nM
- IC50 [1]: 413 nM
- IC50 [2]: 183 nM

Compound: CCNC(=O)c1noc(-c2cc(C(C)C)c(O)cc2O)c1-c1cc(C(=O)NC)no1
- IC50 [3]: 24 nM
- IC50 [1]: 489 nM
- IC50 [4]: 100 nM
- IC50 [2]: 124 nM

Compound: CCNC(=O)c1noc(-c2cc(C(C)C)c(O)cc2O)c1-c1ccn(C(C)C)n1
- inhibition in vivo at 50 mg/kg [5]: 49.8%
- Activity [6]: Non-Toxic
- IC50 [3]: 14 nM
- IC50 [1]: 543 nM
- Activity [7]: Non-Toxic
- IC50 [4]: 45 nM
- IC50 [2]: 19 nM

Compound: CCNC(=O)c1noc(-c2cc(C(C)C)c(O)cc2O)c1-c1cc[nH]n1
- inhibition in vivo at 50 mg/kg [5]: 46.4%
- Activity [6]: Non-Toxic
- IC50 [3]: 45 nM
- IC50 [1]: 524 nM
- Activity [7]: Non-Toxic
- IC50 [4]: 33 nM
- IC50 [2]: 36 nM

Compound: CCNC(=O)c1noc(-c2cc(C(C)C)c(O)cc2O)c1-c1cc(CNC)no1
- IC50 [1]: 436 nM
- IC50 [2]: 164 nM

Compound: CCNC(=O)c1noc(-c2cc(C(C)C)c(O)cc2O)c1-c1cc(CNC(C)C)no1
- IC50 [3]: 18 nM
- IC50 [1]: 521 nM
- IC50 [4]: 38 nM
- IC50 [2]: 109 nM

Compound: CCNC(=O)c1noc(-c2cc(C(C)C)c(O)cc2O)c1-c1cc(C(=O)N2CCSCC2)no1
- IC50 [1]: 566 nM
- IC50 [4]: 207 nM

Compound: CCNCc1cc(-c2c(C(=O)NCC)noc2-c2cc(C(C)C)c(O)cc2O)on1
- inhibition in vivo at 50 mg/kg [5]: 40.3%
- Activity [6]: Non-Toxic
- IC50 [3]: 23 nM
- IC50 [1]: 475 nM
- Activity [7]: Non-Toxic
- IC50 [4]: 45 nM
- IC50 [2]: 45 nM

Compound: CCNC(=O)c1noc(-c2cc(C(C)C)c(O)cc2O)c1-c1ccn(C)n1
- IC50 [3]: 16 nM
- IC50 [1]: 522 nM
- IC50 [4]: 12 nM
- IC50 [2]: 16 nM

Compound: CCNC(=O)c1noc(-c2cc(C(C)C)c(O)cc2O)c1-c1cnn(C)c1
- IC50 [3]: 19 nM
- IC50 [1]: 482 nM
- IC50 [4]: 20 nM
- IC50 [2]: 41 nM

Compound: CCNC(=O)c1noc(-c2cc(C(C)C)c(O)cc2O)c1-c1ccn(CC)n1
- IC50 [3]: 12 nM
- IC50 [1]: 553 nM
- IC50 [4]: 13 nM
- IC50 [2]: 25 nM

Compound: CCNC(=O)c1noc(-c2cc(C(C)C)c(O)cc2O)c1-c1cc(C(=O)N2CCOCC2)no1
- IC50 [3]: 52 nM
- IC50 [1]: 583 nM
- IC50 [4]: 85 nM
- IC50 [2]: 60 nM

Compound: CCNC(=O)c1noc(-c2cc(C(C)C)c(O)cc2O)c1-c1cc(CNC(=O)CC)no1
- IC50 [3]: 50 nM
- IC50 [1]: 382 nM
- IC50 [2]: 78 nM

Compound: CCNC(=O)c1noc(-c2cc(C(C)C)c(O)cc2O)c1-c1cc(COCC(N)=O)no1
- IC50 [3]: 50 nM
- IC50 [1]: 452 nM
- IC50 [2]: 97 nM

Compound: CCNC(=O)c1noc(-c2cc(C(C)C)c(O)cc2O)c1-c1cc(COCC(=O)O)no1
- IC50 [1]: 1280 nM

Compound: CCNC(=O)c1noc(-c2cc(C(C)C)c(O)cc2O)c1-c1cc(C(=O)O)no1
- IC50 [1]: 1870 nM
- IC50 [4]: 20000 nM

Compound: CCNC(=O)c1noc(-c2cc(C(C)C)c(O)cc2O)c1-c1cc(C(=O)OCC)no1
- IC50 [1]: 447 nM
- IC50 [4]: 9000 nM

Compound: CCCn1ccc(-c2c(C(=O)NCC)noc2-c2cc(C(C)C)c(O)cc2O)n1
- IC50 [3]: 24 nM
- IC50 [1]: 584 nM
- IC50 [4]: 27 nM
- IC50 [2]: 49 nM

Compound: CCNC(=O)c1noc(-c2cc(C(C)C)c(O)cc2O)c1-c1cc(CN2CCSCC2)no1
- IC50 [3]: 38 nM
- IC50 [1]: 440 nM
- IC50 [4]: 64 nM
- IC50 [2]: 67 nM

Compound: C=CCNCc1cc(-c2c(C(=O)NCC)noc2-c2cc(C(C)C)c(O)cc2O)on1
- IC50 [3]: 67 nM
- IC50 [1]: 435 nM

Compound: CCNC(=O)c1noc(-c2cc(C(C)C)c(O)cc2O)c1-c1cc(CN(CC)CC)no1
- inhibition in vivo at 50 mg/kg [5]: 12.8%
- Activity [6]: Non-Toxic
- IC50 [3]: 52 nM
- IC50 [1]: 468 nM
- Activity [7]: Non-Toxic
- IC50 [4]: 78 nM
- IC50 [2]: 38 nM

Reference: ChEMBL document CHEMBL4627371, “Discovery of novel heat shock protein (Hsp90) inhibitors based on luminespib with potent antitumor activity” (Bioorg Med Chem Lett, 2020)
